According to ChEMBL document CHEMBL4765368, “Structure guided design and synthesis of furyl thiazolidinedione derivatives as inhibitors of GLUT 1 and GLUT 4, and evaluation of their anti-leukemic potential” (Eur J Med Chem, 2020):
pIC50: −log10 of the molar value. Calls of active or inactive are those of the source. No cut-off for these calls is given here.

Experiments:
[1] = biological target: T1, Histone deacetylase 8 (Homo sapiens) (UniProt Q9BY41); assay: (§1) Inhibition of recombinant human His6/SUMO-tagged HDAC8 expressed in Escherichia coli (BL21) DE3 pLysS assessed as residual activity at 50 uM using Boc-Lys(trifluoroacetyl)-AMC as substrate preincubated for 60 mins followed by substrate addition and measured after 60 mins by fluorescence assay relative to control; details: time 120.0 min
T1 sequence (whole entry): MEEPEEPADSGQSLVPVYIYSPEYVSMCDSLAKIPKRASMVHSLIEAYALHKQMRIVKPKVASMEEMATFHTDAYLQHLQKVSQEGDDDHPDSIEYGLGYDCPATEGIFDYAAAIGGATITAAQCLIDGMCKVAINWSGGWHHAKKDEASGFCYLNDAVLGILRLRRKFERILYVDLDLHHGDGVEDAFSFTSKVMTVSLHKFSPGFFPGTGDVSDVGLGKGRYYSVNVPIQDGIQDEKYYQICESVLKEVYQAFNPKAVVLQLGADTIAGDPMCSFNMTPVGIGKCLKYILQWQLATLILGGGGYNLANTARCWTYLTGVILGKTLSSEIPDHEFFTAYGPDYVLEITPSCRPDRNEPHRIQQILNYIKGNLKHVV
Summary of the method: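 20 μM Boc-Lys(trifluoroacetyl)-AMC was then added for 60 min at 30 °C, the reaction stopped with 1.7 μM SATFMK and developed with 0.4 mg/ml trypsin, and AMC fluorescence read at Ex 350/Em 450 nm. Triplicates; percent relative activity.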

[2] = biological target: Histone deacetylase 4 (Homo sapiens) (UniProt P56524); assay: as §1, with “N-terminal GST-tagged HDAC4 (627 to end residues)” for “His6/SUMO-tagged HDAC8”, “baculovirus infected Sf9 insect cells” for “Escherichia coli (BL21) DE3 pLysS”; details: time 120.0 min
[3] = biological target: T2, Solute carrier family 2, facilitated glucose transporter member 5 (Homo sapiens) (UniProt P22732); assay: Inhibition of transport activity of human GLUT5 expressed in hexose transporter deficient VW4000 yeast cells assessed as reduction in transporter-mediated [14C]-fructose uptake into cells at 100 uM measured after 10 mins by scintillation counting method; type: cell-based
T2 sequence (whole entry): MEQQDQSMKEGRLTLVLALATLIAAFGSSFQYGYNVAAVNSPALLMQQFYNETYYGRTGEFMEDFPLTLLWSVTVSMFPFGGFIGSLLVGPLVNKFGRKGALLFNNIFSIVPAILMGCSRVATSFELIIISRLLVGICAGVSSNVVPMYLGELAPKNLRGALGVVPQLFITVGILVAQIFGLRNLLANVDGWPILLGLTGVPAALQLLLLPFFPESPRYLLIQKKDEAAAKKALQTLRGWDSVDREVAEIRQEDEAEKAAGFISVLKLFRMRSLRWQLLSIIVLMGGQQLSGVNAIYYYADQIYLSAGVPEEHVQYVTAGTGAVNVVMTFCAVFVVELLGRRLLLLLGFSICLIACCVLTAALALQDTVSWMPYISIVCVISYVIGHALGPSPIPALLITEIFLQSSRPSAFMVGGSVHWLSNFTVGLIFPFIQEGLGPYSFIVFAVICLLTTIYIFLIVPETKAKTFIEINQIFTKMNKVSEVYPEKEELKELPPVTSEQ
Summary of the method: (§2)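 The hxt0 yeast strain expressing one human GLUT was grown at 30 °C and resuspended in PBS pH 7.4 at OD600 ~10. Uptake was started with 14C-glucose at 5 mM final (GLUT1, GLUT4) or 14C-fructose at 10 mM final (GLUT5). It was quenched after 10 min with ice-cold 0.1 M KPi/0.1 M LiCl pH 5.5, filtered and counted by scintillation. Compound at 100 μM with 1% DMSO; DMSO control and phloretin 200 μM (GLUT1/4) or MSNBA 100 μM (GLUT5) as references. Triplicates.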

K562 = assay: Cytotoxicity against human K562 cells assessed as reduction in cell viability measured after 48 hrs by Hoechst 33342/propidium iodide staining based imaging analysis; type: functional
Summary of the method: (§3)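 Cells were seeded at 10,000 per well (HS-27 at 3,000) in 10% FBS RPMI (leukemic lines) or DMEM (MDA-MB-231, HS-27). Compound in DMSO (1% v/v final) at 0.5–100 µM for 48 h. Hoechst 33342 and PI were added 2 h before automated imaging; dead cells were co-stained. Quadruplicates. CC50 was taken by linear interpolation between the two concentrations nearest 50% death.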

KCL-22 = assay: Cytotoxicity against human KCL-22 cells assessed as reduction in cell viability measured after 48 hrs by Hoechst 33342/propidium iodide staining based imaging analysis; type: functional; summary of the method: as §3
CCRF-CEM = assay: Cytotoxicity against human CCRF-CEM cells assessed as reduction in cell viability measured after 48 hrs by Hoechst 33342/propidium iodide staining based imaging analysis; type: functional; summary of the method: as §3
Histone deacetylase 8 = biological target: T3, Histone deacetylase 8 (Homo sapiens, UniProt Q9BY41); assay: Inhibition of recombinant human His6/SUMO-tagged HDAC8 expressed in Escherichia coli (BL21) DE3 pLysS using Boc-Lys(trifluoroacetyl)-AMC as substrate preincubated for 60 mins followed by substrate addition and measured after 60 mins by fluorescence assay
T3 sequence (Q9BY41 whole entry): T1 sequence (whole entry)

[4] = biological target: T4, Solute carrier family 2, facilitated glucose transporter member 1 (Homo sapiens, UniProt P11166); assay: Inhibition of transport activity of human GLUT1 expressed in hexose transporter deficient VW4000fgy1 yeast cells assessed as reduction in transporter-mediated [14C]-hexose uptake into cells measured after 10 mins by scintillation counting method; type: cell-based
T4 sequence (P11166 whole entry): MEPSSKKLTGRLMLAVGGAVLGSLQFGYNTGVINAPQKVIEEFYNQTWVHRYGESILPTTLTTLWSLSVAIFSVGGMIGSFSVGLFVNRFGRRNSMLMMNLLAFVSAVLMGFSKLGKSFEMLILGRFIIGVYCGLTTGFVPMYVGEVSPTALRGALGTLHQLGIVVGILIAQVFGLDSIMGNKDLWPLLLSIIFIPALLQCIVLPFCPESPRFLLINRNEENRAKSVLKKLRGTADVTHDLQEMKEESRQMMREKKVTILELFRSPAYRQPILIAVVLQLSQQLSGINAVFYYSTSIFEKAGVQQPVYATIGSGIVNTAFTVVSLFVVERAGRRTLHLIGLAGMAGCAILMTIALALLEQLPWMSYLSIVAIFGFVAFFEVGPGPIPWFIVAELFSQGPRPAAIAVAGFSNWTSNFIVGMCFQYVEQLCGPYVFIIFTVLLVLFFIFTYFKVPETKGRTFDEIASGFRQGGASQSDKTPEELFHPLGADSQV
Summary of the method: (§4)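 GLUT1 (VW4000fgy1) or GLUT4 (VW4000fgy1erg4) hxt0 yeast were grown on maltose and then glucose and resuspended in PBS pH 7.4 at OD600 ~10. Compound was used at 0.1–100 μM, final 1% DMSO. Uptake of 5 mM 14C-glucose over 10 min was stopped with ice-cold quench buffer, filtered and counted by scintillation. IC50 was taken from dose-response curves of three independent measurements.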

[5] = biological target: T5, Solute carrier family 2, facilitated glucose transporter member 4 (Homo sapiens) (UniProt P14672); assay: Inhibition of transport activity of human GLUT4 expressed in hexose transporter deficient […] erg4 yeast cells assessed as reduction in transporter-mediated [14C]-hexose uptake into cells at 100 uM measured after 10 mins by scintillation counting method relative to control; type: cell-based; summary of the method: as §2
T5 sequence (whole entry): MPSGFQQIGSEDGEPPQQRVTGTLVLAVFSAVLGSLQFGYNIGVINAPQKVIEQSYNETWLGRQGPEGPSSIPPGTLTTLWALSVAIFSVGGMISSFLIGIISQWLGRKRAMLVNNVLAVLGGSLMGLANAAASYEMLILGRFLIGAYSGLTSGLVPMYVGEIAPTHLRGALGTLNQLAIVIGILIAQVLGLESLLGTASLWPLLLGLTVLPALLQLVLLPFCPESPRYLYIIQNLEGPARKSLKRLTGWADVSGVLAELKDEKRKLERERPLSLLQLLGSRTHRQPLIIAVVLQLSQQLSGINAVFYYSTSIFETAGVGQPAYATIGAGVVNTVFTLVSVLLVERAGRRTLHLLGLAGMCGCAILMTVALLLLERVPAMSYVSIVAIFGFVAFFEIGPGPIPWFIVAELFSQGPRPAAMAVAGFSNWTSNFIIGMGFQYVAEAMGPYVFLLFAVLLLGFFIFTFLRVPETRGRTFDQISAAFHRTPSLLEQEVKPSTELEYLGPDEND

[6] = biological target: T6, Solute carrier family 2, facilitated glucose transporter member 4 (Homo sapiens, UniProt P14672); assay: Inhibition of transport activity of human GLUT4 expressed in hexose transporter deficient W4000fgy1 erg4 yeast cells assessed as reduction in transporter-mediated [14C]-hexose uptake into cells measured after 10 mins by scintillation counting method; type: cell-based; summary of the method: as §4
T6 sequence (P14672 whole entry): T5 sequence (whole entry)

[7] = biological target: T7, Solute carrier family 2, facilitated glucose transporter member 1 (Homo sapiens) (UniProt P11166); assay: Inhibition of transport activity of human GLUT1 expressed in hexose transporter deficient VW4000fgy1 yeast cells assessed as reduction in transporter-mediated [14C]-hexose uptake into cells at 100 uM measured after 10 mins by scintillation counting method relative to control; type: cell-based; summary of the method: as §2
T7 sequence (whole entry): T4 sequence (P11166 whole entry)

Sequence of Histone deacetylase 4 (Homo sapiens) (P56524 whole entry): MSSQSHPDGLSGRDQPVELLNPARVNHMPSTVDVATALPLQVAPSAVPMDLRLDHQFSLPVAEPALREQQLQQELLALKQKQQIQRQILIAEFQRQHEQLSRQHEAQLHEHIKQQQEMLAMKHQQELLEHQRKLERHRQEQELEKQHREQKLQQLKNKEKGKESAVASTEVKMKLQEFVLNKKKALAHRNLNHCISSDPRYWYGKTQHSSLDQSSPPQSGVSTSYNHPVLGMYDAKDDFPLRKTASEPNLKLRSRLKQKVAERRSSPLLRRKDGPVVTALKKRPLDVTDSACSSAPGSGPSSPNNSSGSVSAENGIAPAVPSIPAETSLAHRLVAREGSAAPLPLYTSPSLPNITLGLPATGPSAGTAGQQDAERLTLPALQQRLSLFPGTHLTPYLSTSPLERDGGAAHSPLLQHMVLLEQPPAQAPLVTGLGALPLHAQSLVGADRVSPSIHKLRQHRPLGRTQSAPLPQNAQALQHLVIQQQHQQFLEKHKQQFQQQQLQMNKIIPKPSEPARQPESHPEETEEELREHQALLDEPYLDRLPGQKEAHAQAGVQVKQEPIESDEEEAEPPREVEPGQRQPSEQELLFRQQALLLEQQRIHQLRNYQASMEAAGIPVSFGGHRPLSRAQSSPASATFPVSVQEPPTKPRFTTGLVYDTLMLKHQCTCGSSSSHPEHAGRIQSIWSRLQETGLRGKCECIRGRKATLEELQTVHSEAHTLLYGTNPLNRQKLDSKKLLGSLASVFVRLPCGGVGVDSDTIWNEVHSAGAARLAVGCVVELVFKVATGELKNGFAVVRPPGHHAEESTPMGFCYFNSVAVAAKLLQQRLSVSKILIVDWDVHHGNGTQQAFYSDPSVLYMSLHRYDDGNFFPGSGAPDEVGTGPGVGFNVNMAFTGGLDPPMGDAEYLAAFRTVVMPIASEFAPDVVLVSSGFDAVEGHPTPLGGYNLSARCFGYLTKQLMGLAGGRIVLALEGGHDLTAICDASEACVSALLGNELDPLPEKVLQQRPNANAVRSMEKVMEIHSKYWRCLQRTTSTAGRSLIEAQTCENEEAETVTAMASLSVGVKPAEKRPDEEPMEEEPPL

Activity [1] [%]	Activity [2] [%]	inhibition [3]	pIC50 (Histone deacetylase 8)	pIC50 [4]	inhibition [5] [%]	pIC50 [6]	inhibition [7] [%]	Structure (SMILES)	CC50 (K562) [µM]	CC50 (KCL-22) [µM]	CC50 (CCRF-CEM) [µM]
> 50	> 50	inactive						Cc1cc(NC(=O)CN2C(=O)S/C(=C/c3ccco3)C2=O)no1	98.6	> 100	> 100
> 50	> 50	inactive						O=C(CN1C(=O)S/C(=C/c2ccco2)C1=O)Nc1ccccc1			
> 50	> 50	inactive						O=C(CN1C(=O)S/C(=C/c2ccco2)C1=O)Nc1ccccn1			
> 50	> 50	inactive						O=C(CN1C(=O)S/C(=C/c2ccco2)C1=O)Nc1nccs1			
> 50	> 50	inactive						O=C(CN1C(=O)S/C(=C/c2ccco2)C1=O)Nc1ccc(Br)cc1	94	98.2	81
> 50	> 50	inactive						O=C(CN1C(=O)S/C(=C/c2ccco2)C1=O)Nc1ccccc1F			
> 50	> 50	inactive						O=C(CN1C(=O)S/C(=C/c2ccco2)C1=O)Nc1cccc(F)c1			
> 50	> 50	inactive						Cc1ccc(NC(=O)CN2C(=O)S/C(=C/c3ccco3)C2=O)cc1	> 100	> 100	102
> 50	> 50	inactive						O=C(CN1C(=O)S/C(=C/c2ccco2)C1=O)Nc1ccc(F)cc1			

The next lines start with the molecule.

Structure (SMILES)	Activity [1] [%]	Activity [2] [%]	inhibition [3]	pIC50 (Histone deacetylase 8)	pIC50 [4]	inhibition [5] [%]	pIC50 [6]	inhibition [7] [%]	CC50 (K562) [µM]	CC50 (KCL-22) [µM]	CC50 (CCRF-CEM) [µM]
O=C(CN1C(=O)S/C(=C/c2ccco2)C1=O)Nc1c(F)cc(Br)cc1F	> 50	> 50	inactive								
COc1ccc(NC(=O)CN2C(=O)S/C(=C/c3ccco3)C2=O)cc1	> 50	> 50	inactive								
Cc1c(NC(=O)CN2C(=O)S/C(=C/c3ccco3)C2=O)c(=O)n(-c2ccccc2)n1C	> 50	> 50	inactive								
O=C(CN1C(=O)S/C(=C/c2ccco2)C1=O)Nc1ccc(F)cc1F	> 50	> 50	inactive								
O=C(CN1C(=O)S/C(=C/c2ccco2)C1=O)Nc1ccc(Oc2ccccc2)cc1	> 50	> 50	inactive								
O=C(CN1C(=O)S/C(=C/c2ccco2)C1=O)Nc1cc(C(F)(F)F)ccc1Cl	> 50	> 50	inactive								
O=C(CN1C(=O)S/C(=C/c2ccco2)C1=O)Nc1ccc(Br)c(Br)c1	> 50	> 50									
O=C(CN1C(=O)S/C(=C/c2ccco2)C1=O)Nc1ccc([N+](=O)[O-])cc1	17	> 50	inactive	4.89							
Cc1cccc2sc(NC(=O)CN3C(=O)S/C(=C/c4ccco4)C3=O)nc12	> 50	> 50	inactive		4.14	> 50	3.91	> 50	97.1	97	96.8
Cc1ccc(NC(=O)CN2C(=O)S/C(=C/c3ccco3)C2=O)cc1Cl	> 50	> 50	inactive								
O=C(CN1C(=O)S/C(=C/c2ccco2)C1=O)Nc1ccc(Br)cc1F	> 50	> 50	inactive								
O=C(CN1C(=O)S/C(=C/c2ccco2)C1=O)Nc1ccc(Cl)cc1C(F)(F)F	> 50	> 50	inactive						> 100	> 100	79.9
O=C(CN1C(=O)S/C(=C/c2ccco2)C1=O)Nc1cccc(C(F)(F)F)c1	> 50	> 50	inactive								
